From ChEMBL document CHEMBL5058577, “EUbOPEN Chemogenomics Library 2 (Multiplex)” (2022)

System: Fibroblast
Assay: Multiplex assay against human fibroblast
Assay type: toxicity, cell-based
In short: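 Imaging took place on a CQ1 microscope at 37°C and 5% CO2 once compound had been added to live cells stained at seeding with Hoechst33342, BioTracker Green Microtubule Cytoskeleton Dye, MitoTracker Red and Annexin V Alexa Fluor 680. CellPathfinder machine-learning gating classed cells as Hoechst high-intensity objects or normal cells, classed normal cells as having healthy, pyknosed or fragmented nuclei, and classed pyknosed cells as mitotic or apoptotic. Tubulin, mitochondrial-mass and membrane-permeability phenotypes are per cents of the healthy-nucleus cells.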

[1] = 12 h, 1 µM, compound concentration 1 uM, replicate 1
[2] = 12 h, 1 µM, compound concentration 1 uM, replicate 2
[3] = 12 h, 10 µM, compound concentration 10 uM, replicate 1
[4] = 12 h, 10 µM, compound concentration 10 uM, replicate 2
[5] = 24 h, 1 µM, compound concentration 1 uM, replicate 1
[6] = 24 h, 1 µM, compound concentration 1 uM, replicate 2
[7] = 24 h, 10 µM, compound concentration 10 uM, replicate 1
[8] = 24 h, 10 µM, compound concentration 10 uM, replicate 2
[9] = 48 h, 1 µM, compound concentration 1 uM, replicate 1
[10] = 48 h, 1 µM, compound concentration 1 uM, replicate 2
[11] = 48 h, 10 µM, compound concentration 10 uM, replicate 1
[12] = 48 h, 10 µM, compound concentration 10 uM, replicate 2

## CSc1nc(NC2CCCC2)c([N+](=O)[O-])c(NC2CCCC2)n1 [GS-39783]
[1]
  Population Apoptotic (%): 50%
  Population Fragmented Nuclei (%): 16%
  Population Healthy Nuclei (%): 66%
  Population Hoechst High Intensity Objects (%): 3%
  Population Membrane Permeable-Phenotype (%): 2%
  Population Mitochondria Different-Phenotype (%): 6%
  Population Mitotic Cells (%): 50%
  Population Normal (%): 96%
  Population Pyknosed Nuclei (%): 16%
  Population Tubulin-Different-Phenotype (%): 29%
  Total Cell Count: 137
[2]
  Population Apoptotic (%): 39%
  Population Fragmented Nuclei (%): 28%
  Population Healthy Nuclei (%): 46%
  Population Hoechst High Intensity Objects (%): 5%
  Population Membrane Permeable-Phenotype (%): 10%
  Population Mitochondria Different-Phenotype (%): 10%
  Population Mitotic Cells (%): 60%
  Population Normal (%): 94%
  Population Pyknosed Nuclei (%): 25%
  Population Tubulin-Different-Phenotype (%): 57%
  Total Cell Count: 135
[3]
  Population Apoptotic (%): 54%
  Population Fragmented Nuclei (%): 16%
  Population Healthy Nuclei (%): 62%
  Population Hoechst High Intensity Objects (%): 5%
  Population Membrane Permeable-Phenotype (%): 0%
  Population Mitochondria Different-Phenotype (%): 5%
  Population Mitotic Cells (%): 45%
  Population Normal (%): 94%
  Population Pyknosed Nuclei (%): 21%
  Population Tubulin-Different-Phenotype (%): 39%
  Total Cell Count: 184
[4]
  Population Apoptotic (%): 36%
  Population Fragmented Nuclei (%): 25%
  Population Healthy Nuclei (%): 52%
  Population Hoechst High Intensity Objects (%): 6%
  Population Membrane Permeable-Phenotype (%): 4%
  Population Mitochondria Different-Phenotype (%): 16%
  Population Mitotic Cells (%): 63%
  Population Normal (%): 93%
  Population Tubulin-Different-Phenotype (%): 70%
  Total Cell Count: 165
[5]
  Population Apoptotic (%): 30%
  Population Fragmented Nuclei (%): 12%
  Population Healthy Nuclei (%): 69%
  Population Hoechst High Intensity Objects (%): 2%
  Population Membrane Permeable-Phenotype (%): 3%
  Population Mitochondria Different-Phenotype (%): 4%
  Population Mitotic Cells (%): 69%
  Population Normal (%): 97%
  Population Pyknosed Nuclei (%): 17%
  Population Tubulin-Different-Phenotype (%): 27%
  Total Cell Count: 132
[6]
  Population Apoptotic (%): 32%
  Population Fragmented Nuclei (%): 31%
  Population Healthy Nuclei (%): 44%
  Population Membrane Permeable-Phenotype (%): 10%
  Population Mitochondria Different-Phenotype (%): 12%
  Population Mitotic Cells (%): 67%
  Population Pyknosed Nuclei (%): 23%
  Population Tubulin-Different-Phenotype (%): 60%
  Total Cell Count: 133
[7]
  Population Apoptotic (%): 58%
  Population Fragmented Nuclei (%): 17%
  Population Healthy Nuclei (%): 65%
  Population Hoechst High Intensity Objects (%): 2%
  Population Membrane Permeable-Phenotype (%): 0%
  Population Mitochondria Different-Phenotype (%): 4%
  Population Mitotic Cells (%): 41%
  Population Normal (%): 97%
  Population Pyknosed Nuclei (%): 17%
  Population Tubulin-Different-Phenotype (%): 33%
  Total Cell Count: 172
[8]
  Population Apoptotic (%): 36%
  Population Fragmented Nuclei (%): 25%
  Population Healthy Nuclei (%): 52%
  Population Hoechst High Intensity Objects (%): 7%
  Population Membrane Permeable-Phenotype (%): 6%
  Population Mitochondria Different-Phenotype (%): 10%
  Population Mitotic Cells (%): 63%
  Population Normal (%): 92%
  Population Pyknosed Nuclei (%): 21%
  Population Tubulin-Different-Phenotype (%): 57%
  Total Cell Count: 164
[9]
  Population Apoptotic (%): 70%
  Population Fragmented Nuclei (%): 22%
  Population Healthy Nuclei (%): 69%
  Population Hoechst High Intensity Objects (%): 4%
  Population Membrane Permeable-Phenotype (%): 1%
  Population Mitochondria Different-Phenotype (%): 5%
  Population Mitotic Cells (%): 30%
  Population Normal (%): 95%
  Population Pyknosed Nuclei (%): 7%
  Population Tubulin-Different-Phenotype (%): 29%
  Total Cell Count: 134
[10]
  Population Apoptotic (%): 33%
  Population Fragmented Nuclei (%): 41%
  Population Healthy Nuclei (%): 44%
  Population Hoechst High Intensity Objects (%): 3%
  Population Membrane Permeable-Phenotype (%): 23%
  Population Mitochondria Different-Phenotype (%): 14%
  Population Mitotic Cells (%): 66%
  Population Normal (%): 96%
  Population Pyknosed Nuclei (%): 14%
  Population Tubulin-Different-Phenotype (%): 60%
  Total Cell Count: 129
[11]
  Population Apoptotic (%): 66%
  Population Fragmented Nuclei (%): 19%
  Population Healthy Nuclei (%): 65%
  Population Hoechst High Intensity Objects (%): 2%
  Population Membrane Permeable-Phenotype (%): 1%
  Population Mitochondria Different-Phenotype (%): 5%
  Population Mitotic Cells (%): 33%
  Population Normal (%): 97%
  Population Pyknosed Nuclei (%): 14%
  Population Tubulin-Different-Phenotype (%): 41%
  Total Cell Count: 168
[12]
  Population Apoptotic (%): 60%
  Population Fragmented Nuclei (%): 40%
  Population Healthy Nuclei (%): 46%
  Population Hoechst High Intensity Objects (%): 6%
  Population Membrane Permeable-Phenotype (%): 6%
  Population Mitochondria Different-Phenotype (%): 7%
  Population Mitotic Cells (%): 40%
  Population Normal (%): 93%
  Population Pyknosed Nuclei (%): 13%
  Population Tubulin-Different-Phenotype (%): 60%
  Total Cell Count: 193
